Experimental data: ChEMBL document CHEMBL4261601, “Discovery and lead identification of quinazoline-based BRD4 inhibitors” (Bioorg Med Chem Lett, 2018)

Tests used:
[1] = target: Bromodomain-containing protein 4 (Homo sapiens, UniProt O60885); test: Displacement of biotinylated acetylated peptide from recombinant human partial length BRD4 long isoform bromodomain 1/2 (N44 to E460 residues) expressed in Escherichia coli BL21 measured after 1 hr by Bromoscan method
[2] = system: MV4-11; test: Cytotoxicity against human MV411 cells after 72 hrs by CellTiter-Glo assay; type: functional, cell-based; conditions: MV4-11, 72 h
[3] = Half life in CD-1 mouse at 10 mg/kg, po; type: ADME, organism-based; conditions: in vivo
Procedure, shortened: (§1)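 CD-1 mice (n = 3) received a single oral dose of 10 mg/kg. Plasma drug levels were followed over time to derive AUC0–∞, t1/2 and oral bioavailability (F%), the last relative to the iv arm.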

[4] = system: Mus musculus; test: Cmax in CD-1 mouse at 10 mg/kg, po measured after 5 mins; type: ADME, organism-based; design: dose 10 mg/kg, route oral; conditions: in vivo
[5] = AUC (0 to infinity) in CD-1 mouse at 10 mg/kg, po; type: ADME, organism-based; design: dose 10 mg/kg, time infinity, route oral; conditions: CD-1, mouse, in vivo; procedure, shortened: as §1

| Structure (SMILES) | Kd [1] | half-life [3] | Cmax [4] | AUC(0-inf) [5] | IC50 [2] |
| --- | --- | --- | --- | --- | --- |
| CN(C)CCN1CCN(c2nc(NCc3cccc(Cl)c3)c3cc(-c4ccc(O)nc4)ccc3n2)CC1 | 0.55 µM |  |  |  | 6.07 µM |
| CN(C)CCN1CCN(c2nc(NCc3cccc(Cl)c3)c3cc(-c4ccn(C)c(=O)c4)ccc3n2)CC1 | 7.1 µM |  |  |  | 6.89 µM |
| Cc1noc(C)c1-c1ccc2nc(N3CCN(CCN(C)C)CC3)nc(NCCc3ccc(Cl)cc3)c2c1 | 3 µM |  |  |  | 6.65 µM |
| Cc1noc(C)c1-c1ccc2nc(N3CCN(CCN(C)C)CC3)nc(N3CCC3c3ccccc3)c2c1 (stereo unspecified) | 0.48 µM |  |  |  | 4.88 µM |
| Cc1oncc1-c1ccc2nc(N3CCN(CCN(C)C)CC3)nc(NCc3cccc(Cl)c3)c2c1 | 1.1 µM |  |  |  | 8.03 µM |
| CN(C)CCN1CCN(c2nc(NCc3cccc(Cl)c3)c3cc(-c4ccnc(O)c4)ccc3n2)CC1 | 9.1 µM |  |  |  | 17.3 µM |
| Cc1noc(C)c1-c1ccc2nc(Cl)nc(NCc3cccc(Cl)c3)c2c1 |  |  |  |  | 11.3 µM |
| Cc1noc(C)c1-c1ccc2c(NCc3cccc(Cl)c3)nc(N3CCN(CCN(C)C)CC3)nc2c1 | 0.61 µM |  |  |  | 1.87 µM |
| Cc1noc(C)c1-c1ccc2nc(N3CCN(CCN(C)C)CC3)nc(NCc3cccc(F)c3)c2c1 | 0.17 µM |  |  |  | 1.23 µM |
| Cc1noc(C)c1-c1ccc2nc(N3CCN(CCN(C)C)CC3)nc(NCc3cccs3)c2c1 | 0.15 µM |  |  |  | 1.62 µM |
| Cc1n[nH]c(C)c1-c1ccc2nc(N3CCN(CCN(C)C)CC3)nc(NCc3cccc(Cl)c3)c2c1 | 1.5 µM |  |  |  | 2.85 µM |
| Cc1noc(C)c1-c1ccc2nc(N3CCN(CCN(C)C)CC3)nc(N(C)Cc3cccc(Cl)c3)c2c1 | 0.27 µM |  |  |  | 5.5 µM |
| Cc1noc(C)c1-c1ccc2nc(N3CCCN(CCN(C)C)CC3)nc(NCc3cccc(Cl)c3)c2c1 | 0.15 µM |  |  |  | 2.1 µM |

More lines, in order of falling Kd [1], values ahead:

| Kd [1] | half-life [3] | Cmax [4] | AUC(0-inf) [5] | Structure (SMILES) | IC50 [2] |
| --- | --- | --- | --- | --- | --- |
| 0.14 µM |  |  |  | Cc1noc(C)c1-c1ccc2nc(N3CCN(C)CC3)nc(NCc3cccc(Cl)c3)c2c1 | 1.6 µM |
| 0.12 µM |  |  |  | Cc1noc(C)c1-c1ccc2nc(-c3cnn(CCC#N)c3)nc(NCc3cccc(Cl)c3)c2c1 | 0.95 µM |
| 0.11 µM |  |  |  | Cc1noc(C)c1-c1ccc2nc(N(C)CCN(C)C)nc(NCc3cccc(Cl)c3)c2c1 | 2.97 µM |
| 0.097 µM |  |  |  | Cc1noc(C)c1-c1ccc2nc(N3CCN(CCCN(C)C)CC3)nc(NCc3cccc(Cl)c3)c2c1 | 2.36 µM |
| 0.095 µM |  |  |  | Cc1noc(C)c1-c1ccc2nc(-c3cnn(CCO)c3)nc(NCc3cccc(Cl)c3)c2c1 | 1.67 µM |
| 0.092 µM |  |  |  | COCCn1cc(-c2nc(NCc3cccc(Cl)c3)c3cc(-c4c(C)noc4C)ccc3n2)cn1 | 1.87 µM |
| 0.086 µM |  |  |  | Cc1noc(C)c1-c1ccc2nc(N3CCN(CCN(C)C)CC3)nc(NC3(c4cccc(Cl)c4)CC3)c2c1 | 1.6 µM |
| 0.08 µM | 4 h | 9 ng/mL | 54 ng·h/mL | Cc1noc(C)c1-c1ccc2nc(C(=O)NC3CCN(C)CC3)nc(NCc3cccc(Cl)c3)c2c1 | 1.02 µM |
| 0.079 µM |  |  |  | Cc1noc(C)c1-c1ccc2nc(C(=O)NC3CCOCC3)nc(NCc3cccc(Cl)c3)c2c1 | 2.84 µM |
| 0.079 µM |  |  |  | Cc1noc(C)c1-c1ccc2nc(N3CCN(CCN(C)C)CC3)nc(NCc3cncc(Cl)c3)c2c1 | 1.37 µM |
| 0.071 µM |  |  |  | Cc1noc(C)c1-c1ccc2nc(N3CCN(C(=O)CO)CC3)nc(NCc3cccc(Cl)c3)c2c1 | 1.33 µM |
| 0.06 µM |  |  |  | Cc1noc(C)c1-c1ccc2nc(N3CCN(CCN(C)C)CC3)nc(N3CCCCC3c3ccccc3)c2c1 (stereo unspecified) | 5.07 µM |
| 0.059 µM |  |  |  | Cc1noc(C)c1-c1ccc2nc(C(=O)NCc3cnn(C)c3)nc(NCc3cccc(Cl)c3)c2c1 | 1.27 µM |
| 0.055 µM |  |  |  | Cc1noc(C)c1-c1ccc2[nH]c(=O)cc(NCc3cccc(Cl)c3)c2c1 | 1.8 µM |
